Data taken from the EternaBench riboswitch data.

Tested on: MS2 coat protein
Assay: apparent Kd, MS2 coat protein; higher = weaker binding; RNA-MaP array; FMN 200 µM where present
How it was run: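 Designs were transcribed by stalled E. coli RNA polymerase on Illumina sequencing-chip clusters. They were titrated with SNAP-549-labelled MS2 coat protein from 0.7 or 1.5 nM, doubling to 3 µM, without and then with constant ligand. Buffer: 100 mM Tris-HCl pH 7.5, 80 mM KCl, 4 mM MgCl2, BSA, DTT, yeast tRNA, Tween-20. Green signal was normalised to red-channel RNA signal and control-cluster median Fmax. Apparent Kd is the median of filtered per-cluster binding-curve fits.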

[1] = designed as: OFF switch for flavin mononucleotide, no ligand
[2] = ligand present: flavin mononucleotide, designed as: OFF switch for flavin mononucleotide
[3] = designed as: ON switch for flavin mononucleotide, no ligand
[4] = ligand present: flavin mononucleotide, designed as: ON switch for flavin mononucleotide

GUGUACUGAGGAUAUACAUGAGGAUCACCCAUGUGAAUAAGAUAGAAUAAGAUAAAGUGUAGAAGGCAGAGUGU
apparent Kd [1]: 40.8 nM | apparent Kd [2]: 35.4 nM

GUGUACUGAGGAUAUGCUGGAAUCUAGCGAAGCUAGGUUCCACAUGAGGAUCACCCAUGUAGAAGGCGGUACAC
apparent Kd [1]: 34.2 nM | apparent Kd [2]: 13.7 nM

GUGUAGACAGGAUAUGCUUUGAGCGUAUGAGAGUAGGCUCGACAUGAGGAUCACCCAUGUAGAAGGGUCUACAC
apparent Kd [1]: 12.4 nM | apparent Kd [2]: 13.2 nM

GUGUAGAUAUCAGGAUAUCUAUUUCCUACAUGAGGAUCACCCAUGUAGAUGAUCACCCAUGUAAAGGAGAAGGGAUGUCUAUAC
apparent Kd [3]: 163 nM | apparent Kd [4]: 138 nM

GUGUAGUGAGGAUAUACAUGAGGAUCACCCAUGUGAAUAAGAUAGAAUAAGAUAAAGUGUAGAAGGUAUAGUGU
apparent Kd [1]: 53.2 nM | apparent Kd [2]: 35.3 nM

GUGUCUAACUAGAAGGCCGUAUGCAAAGCAUACGGAGGAUAUGGGUUCCGGAAACGGACAUGAGGAUCACCCAUGUGGCACAAA
apparent Kd [3]: 94.3 nM | apparent Kd [4]: 13.4 nM

GUGUGCUGAGGAUAUACAGAGGAAGAUAAGAUAAGAUAAUCACAUGAGGAUCACCCAUGUAGAAGGCAGAGUGU
apparent Kd [1]: 23.7 nM | apparent Kd [2]: 35.5 nM

GUGUUACAUGAGGAUCACCCAUGUGAGGAUAUCAUGCUUCGUAGUAAACUACGAAGUGUGAGAAGGCACAUGAC
apparent Kd [1]: 265 nM | apparent Kd [2]: 806 nM

GUUAAUUAGUGAGGAUAUACAGAGAGUGAAGCUGUAGAAGGCACAUUCCUCAAGACAUGAGGAUCACCCAUGUGAUAAUAAGAU
apparent Kd [1]: 37.4 nM | apparent Kd [2]: 105 nM

GUUACACAUGAGGAUCACCCAUGUAAGGAUAUGCUGCGGUCGCGCUGACGUGACUGCAGCAGAAGGUACACAUG
apparent Kd [1]: 105 nM | apparent Kd [2]: 133 nM

GUUAGGAAUCUAGCGAACAUGAGGAUCACCCAUGUUAGUGGGAAGGAUAUGGUACAGAAACUGUACCAGAAGGUCUUAUUGUUU
apparent Kd [3]: 398 nM | apparent Kd [4]: 305 nM

GUUCUGCCUCCUGCCGGAACAUGAGGAUCACCCAUGUUGCCUGAGGAUAUCCUAUGGCUCCCACAGGAGAAGGCAGGCAACAUA
apparent Kd [1]: 86.2 nM | apparent Kd [2]: 371 nM

GUUGCGUUUGUGAGGAUAUGCUGGUCCUUGGUUCGGCAGAAGGCACAUGAGGAUCACCCAUGUGGUGUCGUUCC
apparent Kd [1]: 14.2 nM | apparent Kd [2]: 22.4 nM

GUUGCUACUGAGGAUAUUAUUCUACCCGACUGAUAAGAAGGCAGUACAUGAGGAUCACCCAUGUGGGUAGCCAG
apparent Kd [1]: 16.7 nM | apparent Kd [2]: 22.5 nM

GUUGGGUGUCAUGUCGCACAUGAGGAUCACCCAUGUAGGAGGUAGGAUAUCCACGAGAAACGAGAGGAGAAGGGCCAUUAGCGU
apparent Kd [1]: 19.2 nM | apparent Kd [2]: 23 nM

GUUGUUUGAGGAUAUACAUGAGGAUCACCCAUGUGUGUCCAUACGCGUGAGUCUUCGUGUAGAAGGCGGGCGGC
apparent Kd [1]: 13.7 nM | apparent Kd [2]: 14.7 nM

GUUUAGUGAGGAUAUGUGGCGUCGAUCGAGCGCGGUCUGCUACAGAAGGCACAUGAGGAUCACCCAUGUUUCUC
apparent Kd [1]: 258 nM | apparent Kd [2]: 371 nM

GUUUCUAUAUGUUUUAUUUAACAGUCAGAAGGUGAUACUACGACAUGAGGAUCACCCAUGUAAUUCAAGGAUAUGAACUUAAUC
apparent Kd [3]: 1060 nM | apparent Kd [4]: 517 nM

GUUUUUGCAUGAGGAUAUGCUCGCAUUUCAAGAGCAGAAGGUAUUUCUUUUGACAUGAGGAUCACCCAUGUAUUUAUCAUUGAA
apparent Kd [3]: 21 nM | apparent Kd [4]: 18.9 nM

UAAAACGGAGGAUAUACUGACCCUCAAAACAGACGCGCUGGACAUGAGGAUCACCCAUGUAGAAGGCCGAAUGC
apparent Kd [1]: 26.3 nM | apparent Kd [2]: 61.9 nM

UAAAAGACUAGCAAAUAAGUUCCACAUGAGGAUCACCCAUGUCAGGAUAUGAGCAGCAAAGCUGCUCAGAAGGGACAGCUAGUC
apparent Kd [1]: 5.53 nM | apparent Kd [2]: 6.99 nM

UAAAAGACUAGCUUUGGUAAGAUCACAUGAGGAUCACCCAUGUAGGAUAUGAGCAGAAAAUCUGCUCAGAAGGACAUGCUAGUC
apparent Kd [1]: 16.2 nM | apparent Kd [2]: 156 nM

UAAACGUUCUAGAAGGUGCUUUUGUUAAACAAGCAAGGAUAUAGACAUGAGGAUCACCCAUGUCUUUUAGACAUCGACAUACUU
apparent Kd [1]: 6.9 nM | apparent Kd [2]: 8.03 nM

UAAAUCUUGUAAGGAUAUACACGAGAUUCAAGUGUAGAAGGUACUUACAUGAGGAUCACCCAUGUAUACAUGGAUAAUAUAUAU
apparent Kd [3]: 206 nM | apparent Kd [4]: 32.2 nM

UAAGAGUGAGGAUAUACGUCGCUGGACCGGAUGGACGCAUGACAUGAGGAUCACCCAUGUAGAAGGCACAAAAC
apparent Kd [1]: 20.2 nM | apparent Kd [2]: 25.5 nM

UAAUAAAGUGUGAGGAUAUGCUGGUCCAUAGAUCAGCAGAAGGCACAUGAGGAUCACCCAUGUAAUAUAUAAAU
apparent Kd [1]: 28.4 nM | apparent Kd [2]: 145 nM

UAAUAAUAGCAAGGAUAUGGUUAUUAUAAUAUACCAGAAGGUGCACAUGAGGAUCACCCAUGUUUUAUAAUUUGUAAUUUAAAU
apparent Kd [1]: 30.7 nM | apparent Kd [2]: 27.3 nM

UAAUAUUUAUGAUAUUAUUACAUUAGAAGGCUAGACAUGUGGAUACAUGAGGAUCACCCAUGUAUAGAGGAUAUAGACAUAUAG
apparent Kd [1]: 25.8 nM | apparent Kd [2]: 42.6 nM

UAAUCGUUGCAGAAGGUUAUUUUUUUAACAUUUCUCUUAACAUGAGGAUCACCCAUGUUUUUGAUGAAGGAUAUGCAACGGUAG
apparent Kd [1]: 6.67 nM | apparent Kd [2]: 5.51 nM

UAAUUGUGAGGAUAUUCGUAGUUCACGGAGACGUGAAUUACGGAGAAGGCACAUGAGGAUCACCCAUGUUCCUU
apparent Kd [1]: 17.8 nM | apparent Kd [2]: 84.8 nM

UAAUUUUUGACAGGAUAUCCAUGUACAUGAGGAUCACCCAUGUAAAAGGGUAGCCUCAUCGGGCAGGAGAAGGGUCGAUAGGCG
apparent Kd [1]: 249 nM | apparent Kd [2]: 134 nM

UACAAUCUAUCUGAGGAUAUCAUGCAUUACACAUGAGGAUCACCCAUGUGCAGGAAAACUGCAUAUGAGAAGGCAGAUAGAUUGU
apparent Kd [3]: 561 nM | apparent Kd [4]: 23.8 nM

UACAGACAUGAGGAUCACCCAUGUAAGGAUAUCGGUACCGAUGGCAUAAUCUGCUCGGCGAGAAGGUACAGUGU
apparent Kd [1]: 22.6 nM | apparent Kd [2]: 24.9 nM

UACAUGAGGAUCACCCAUGUUUUGUCGUGUAUGGUAUUUAUCUAGGAUAUCAUUUUAUUUAGGUAUGAGAAGGAGAAUAUUAAU
apparent Kd [1]: 35.4 nM | apparent Kd [2]: 36.2 nM

UACAUGUAAGGAUAUGUAAAAUCAAAACAAGAACGAUAAAGACAGAAGGUACAUGAGGAUCACCCAUGUGUCCC
apparent Kd [1]: 20.5 nM | apparent Kd [2]: 21.4 nM

UACAUUAACAUGAGGAUCACCCAUGUUGGCCAGUCUCUCACCAGAAGGCACGUAGAGUACAACAGUGAGGAUAUGGGUGACAUA
apparent Kd [3]: 139 nM | apparent Kd [4]: 86.1 nM

UACCAAUUUUUGGUAUUACACUAUGAGGAUAUCAUAUAUGAAUACAUGAGGAUCACCCAUGUGUGUGAGAAGGCAUAAUUUAUA
apparent Kd [3]: 28.1 nM | apparent Kd [4]: 10.5 nM

UACCACGACAACGCGGUAUCACAUGAGGAUCACCCAUGUUCACAGGAUAUGCGAUAGCCAACGAAGCAGAAGGGUGAUUACUUA
apparent Kd [3]: 70.2 nM | apparent Kd [4]: 158 nM

UACCACGUUUGAUUAGGCGUGACAUGAGGAUCACCCAUGUGUCAGGAUAUACAUGGGCGGGCCCAGUAGAAGGGACUUAAUAGC
apparent Kd [3]: 327 nM | apparent Kd [4]: 65.1 nM

UAGAAAGAUUAAUAUGAUUACAUGAGGAUCACCCAUGUAUAAUAGGAUAUCGACGUCAAUGACGUCGAGAAGGAUUAUACAUAA
apparent Kd [1]: 53.6 nM | apparent Kd [2]: 71.2 nM

UAGAAGUCAGGAUAUCCAGCUCGUCACUUGCGUGAUGAGUUGGAGAAGGGACAUGAGGAUCACCCAUGUAAAGG
apparent Kd [1]: 152 nM | apparent Kd [2]: 242 nM

UAGACAUGAGGAUCACCCAUGUACUGGAUUUCAACGCGAUCACAGGAUAUACGGGAUUCGUCCACGUAGAAGGGUGACAACGUC
apparent Kd [3]: 143 nM | apparent Kd [4]: 35.1 nM

UAGAUGGGAGGAUAUACAUAGAUACAGAUUCAUGUAGUGCUACAUGAGGAUCACCCAUGUAGAAGGCCCGUCUU
apparent Kd [1]: 33 nM | apparent Kd [2]: 355 nM

UAGCAGUGCGGGUAGGAUAUGUAGGGUGGUACAUGAGGAUCACCCAUGUAUCCACCCUUCGACCGGCAGAAGGGCCUGUCACUGC
apparent Kd [3]: 22 nM | apparent Kd [4]: 22.6 nM

UAGGUCGCAGGAUAUGCUGGGUGCAUAUCUUAGUGCAGGAGACAUGAGGAUCACCCAUGUAGAAGGGCGCGCUG
apparent Kd [1]: 44.9 nM | apparent Kd [2]: 124 nM

UAGUAUAAGGGCAUUAAACAUGAGGAUCACCCAUGUACGUUAGAGGAUAUGCAUUACAGUUGAAAGUAGAAGGUUAGAGAAGGG
apparent Kd [1]: 45.6 nM | apparent Kd [2]: 50.1 nM

UAGUAUUAGCGAGGAUAUCGUAUGUUCAAUUUUUUAUAUUGUUUACAUGAGGAUCACCCAUGUUACGAGAAGGCGCAUGGGAUU
apparent Kd [3]: 466 nM | apparent Kd [4]: 85.8 nM

UAUACACAUGAGGAUCACCCAUGUGAGGAUAUGCGUACGUUGUCCGUAGGCGACGUGCGCAGAAGGCGCAAGGU
apparent Kd [1]: 72.7 nM | apparent Kd [2]: 104 nM

UAUAUAAUAUUUCACAUGAGGAUCACCCAUGUACAUGGGAUAGAGGAUAUACAAAUAUUAGUGGUGUAGAAGGUUAAUAUAUAU
apparent Kd [1]: 158 nM | apparent Kd [2]: 101 nM

UAUAUAUAGGCAGGAUAUACAUGAAUAUAUAUAAUAUAAUAUGAUGUAACAUGAGGAUCACCCAUGUAGAAGGGCCAAUAUAUA
apparent Kd [1]: 32.6 nM | apparent Kd [2]: 64.9 nM

UAUAUAUAGUAAGGAUAUGUAUAAAUUUUAUAAACAGAAGGUACUGACAUGAGGAUCACCCAUGUUUUAGUGUGGGCAUGUAGA
apparent Kd [1]: 96.2 nM | apparent Kd [2]: 147 nM

UAUAUAUAGUAAGGAUAUGUAUUAAUUUUACAAACAGAAGGUACUGACAUGAGGAUCACCCAUGUUUUAGUGUGGGCAUGUAGA
apparent Kd [1]: 59.9 nM | apparent Kd [2]: 72.6 nM

UAUAUAUAGUAAGGAUAUGUAUUUAUUUUACAAACAGAAGGUACUGACAUGAGGAUCACCCAUGUUUUAGUGUGGGCAUGUAGA
apparent Kd [1]: 61.1 nM | apparent Kd [2]: 76.1 nM

UAUAUAUAGUAAGGAUAUGUAUUUAUUUUAUAAACAGAAGGUACUGACAUGAGGAUCACCCAUGUUUUAGUGUGGGCAUGUAGA
apparent Kd [1]: 89.1 nM | apparent Kd [2]: 128 nM

UAUGAGCGAGGAUAUGCUUGGGACUGUCGGAAGGUGGCGGGACAUGAGGAUCACCCAUGUAGAAGGCGCGAGCG
apparent Kd [1]: 70.7 nM | apparent Kd [2]: 82.8 nM
